Experimental data gathered from unrelated publications.
Compare with care: the assays were run in different laboratories. pIC50: −log10 of the molar value.
SLC22A1: Solute carrier family 22 member 1 (SLC22A1, Homo sapiens, UniProt O15245)

CCCCOC(=O)N1CCN(C(=O)[C@H](CP(=O)(O)O)NC(=O)c2cc(N3CC[C@H](OC)C3)nc(-c3ccccc3)n2)CC1  concentration (human, plasma; subcutaneous, 16 mg, 24 h, single dose): 2.1 ng/mL
CN(CCC(=O)O)C(=O)c1ccc2c(c1)CC[C@@H]1[C@@H]2CC[C@]2(C)C(c3cncc(F)c3)=CC[C@@H]12  pIC50 (UDP-glucuronosyltransferase 2B4 (UGT2B4, Homo sapiens, UniProt P06133); enzyme activity, inhibitor): < 4.52
C=CCn1c(=O)c2cnc(Nc3ccc(N4CCN(C)CC4)cc3)nc2n1-c1cccc(C(C)(C)O)n1  concentration (human, plasma; oral, 175 mg, 8 h, single dose): 213 nM
C=C[C@H]1C[N@@]2CC[C@H]1C[C@@H]2[C@@H](O)c1ccnc2ccc(OC)cc12  inhibition (SLC22A1; transporter uptake, inhibitor; MDCK-II; 100 µM, 5 min): 77%
COc1cc(OC)c2c(=O)cc(-c3ccc(N(C)C)cc3)oc2c1  CC50 (HS27; cell growth or viability, MTT; 24 h): > 200 µM
C[C@@]12COCO[C@@H]1CC[C@]1(C)[C@@H]2CC[C@@H]2CN(Cc3ccccc3)[C@@H](C3=CCOC3=O)C[C@H]21  cell death (MRC5; cell growth or viability, ATP luminescence; 25 µM, 72 h): -1.2%
Oc1c(-n2ccnn2)cnn1-c1cc(N2CCOCC2)ncn1  bioavailability (female monkey, plasma; oral, 1 mg/kg): 61%
CC(C)CN1C[C@H]2CC[C@@H]3[C@]4(C)COC(C)(C)O[C@@H]4CC[C@@]3(C)[C@@H]2C[C@@H]1C1=CCOC1=O  cell death (MRC5; cell growth or viability, ATP luminescence; 25 µM, 72 h): -4.1%
COc1cc(OC)c2c(=O)cc(-c3ccccc3Br)oc2c1  CC50 (HS27; cell growth or viability, MTT; 24 h): > 200 µM
O=C(O)CSc1nnc(Br)n1-c1ccc(C2CC2)c2ccccc12  inhibition (SLC22A1; transporter uptake, inhibitor; MDCK-II; 30 µM, 5 min): 58%
COc1ccc(-c2cc(=O)c3c(OC)cc(OC)cc3o2)cc1  CC50 (HS27; cell growth or viability, MTT; 24 h): > 200 µM
CC(C)CCN1C[C@H]2CC[C@@H]3[C@]4(C)COC(C)(C)O[C@@H]4CC[C@@]3(C)[C@@H]2C[C@@H]1C1=CCOC1=O  cell death (MRC5; cell growth or viability, ATP luminescence; 25 µM, 72 h): 11.7%
